From ChEMBL document CHEMBL5247575 (J Med Chem, 2018)
Converted amounts (≈) assume the structure as drawn.

Assays:
[1] = system: Acinetobacter baumannii; test: Antibacterial activity against Acinetobacter baumannii PR476 producing OXA-24/40 by broth microdilution method; format: functional
[2] = system: Acinetobacter baumannii; test: Antibacterial activity against Acinetobacter baumannii NCTC 13301 producing OXA-23/51 infected in sc dosed Swiss albino mouse administered 1 hr post infection and measured upto 7 days; format: functional; details: for ED90 / ED50: NCTC 13301, 168 h, time <= 7 day; for ED50: read-out: PD50
Summary of the method: (§1)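 Peritonitis model: male and female Swiss albino mice infected intraperitoneally with 3.5×10^5 to 3×10^6 CFU/mouse in 5% hog gastric mucin (lethal to untreated mice within 24 h). […] Survival followed 7 days; PD50/PD90 by probit analysis.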

[3] = system: Acinetobacter baumannii; test: Antibacterial activity against Acinetobacter baumannii NCTC 13303 producing OXA-26/51 infected in sc dosed Swiss albino mouse administered 1 hr post infection and measured upto 7 days; format: functional; details: NCTC 13303, 168 h, time <= 7 day; summary of the method: as §1
[4] = system: Acinetobacter baumannii; test: Antibacterial activity against Acinetobacter baumannii SL46 producing OXA-23/51 infected in sc dosed Swiss albino mouse administered 1 hr post infection and measured upto 7 days; format: functional; details: SL46, 168 h, time <= 7 day; summary of the method: as §1
[5] = system: Acinetobacter baumannii; test: Antibacterial activity against Acinetobacter baumannii SL04 producing OXA-23/51 infected in Swiss mouse model of neutropenic lung infection assessed as reduction in log10CFU at 50 mg/kg
[6] = system: Acinetobacter baumannii; test: Antibacterial activity against Acinetobacter baumannii SL04 producing OXA-23/51 infected in Swiss mouse model of neutropenic lung infection
[7] = system: Acinetobacter baumannii; test: Antibacterial activity against Acinetobacter baumannii NCTC 13303 producing OXA-26/51 infected in sc dosed Swiss albino mouse administered 1 hr post infection and measured upto 7 days; details: NCTC 13303, 168 h; for ED50: read-out: PD50
[8] = system: Escherichia coli; test: Antibacterial activity against Escherichia coli DH10B transfected with pBC SK (-) OXA-48 by broth microdilution method; format: functional
[9] = system: Klebsiella pneumoniae; test: Antibacterial activity against Klebsiella pneumoniae 660/1568 producing KPC-3 by broth microdilution method; format: functional
[10] = system: Klebsiella pneumoniae; test: Antibacterial activity against Klebsiella pneumoniae 977/1916 producing KPC-3 by broth microdilution method; format: functional
[11] = system: Acinetobacter baumannii; test: Antibacterial activity against ADC deleted Acinetobacter baumannii transfected with pWH1266 producing OXA-24/40 by broth microdilution method; format: functional
[12] = system: Acinetobacter baumannii; test: Antibacterial activity against Acinetobacter baumannii SL46 producing OXA-23/51 infected in sc dosed Swiss albino mouse administered 1 hr post infection and measured upto 7 days; details: SL46, 168 h

Compound	MIC [1]	ED90 [2]	ED50 [2]	MIC [6]	ED90 [7]	ED50 [7]	further results
CO/N=C(\C(=O)N[C@@H]1C(=O)N2C(C(=O)[O-])=C(C[N+]3(C)CCCC3)CS[C@H]12)c1csc(N)n1	1 µg/mL (≈ 2.08 µM)	> 100 mg/kg	> 100 mg/kg				ED90 [3]: 50 mg/kg; ED50 ([3]; read-out: PD50): 50 mg/kg; ED90 [4]: 50 mg/kg; ED50 ([4]; read-out: PD50): 50 mg/kg; Activity [5]: 0.98 log10CFU
COLISTIN							PD50 ([2]; time <= 7.0 day): 16.6 mg/kg
CN(C)c1cc(NC(=O)CNC(C)(C)C)c(O)c2c1C[C@H]1C[C@H]3[C@H](N(C)C)C(O)=C(C(N)=O)C(=O)[C@@]3(O)C(O)=C1C2=O [TIGECYCLINE]		> 6.25 mg/kg	> 6.25 mg/kg	4 µg/mL (≈ 6.83 µM)	> 6.25 mg/kg	> 6.25 mg/kg	
C[C@@H](O)[C@H]1C(=O)N2C(C(=O)O)=C(SCCNC=N)C[C@H]12 [IMIPENEM ANHYDROUS]				64 µg/mL (≈ 214 µM)			
C[C@@H](O)[C@H]1C(=O)N2C(C(=O)O)=C(S[C@@H]3CN[C@H](C(=O)N(C)C)C3)[C@H](C)[C@H]12 [MEROPENEM]	0.25 µg/mL (≈ 0.652 µM)	25 mg/kg	25 mg/kg	64 µg/mL (≈ 167 µM)	50 mg/kg	50 mg/kg	MIC [8]: 8 µg/mL (≈ 20.9 µM); MIC [9]: 2 µg/mL (≈ 5.22 µM); MIC [10]: 1 µg/mL (≈ 2.61 µM); MIC [11]: > 16 µg/mL; ED90 [12]: 50 mg/kg; ED50 ([12]; read-out: PD50): 50 mg/kg
